Laboratory results: ChEMBL document CHEMBL4308847, “Discovery, Structure-Activity Relationship, and Biological Characterization of a Novel Series of 6-((1 H-Pyrazolo[4,3- b]pyridin-3-yl)amino)-benzo[ d]isothiazole-3-carboxamides as Positive Allosteric Modulators of the Metabotropic Glutamate Receptor 4 (mGlu4)” (J Med Chem, 2018)

Tests used:
[1] = target: T1, Metabotropic glutamate receptor 4 (Homo sapiens, UniProt Q14833); assay: (§1) Positive allosteric modulation of human mGlu4 receptor expressed in CHO cells co-expressing Gqi5 assessed as increase in glutamate-induced calcium mobilization preincubated for 142 secs followed by EC20 glutamate addition and measured after 147 secs by Fluo-4-AM dye based fluorescence assay relative to control; assay type: functional, cell-based
Method in brief: (§2)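 CHO cells expressing human mGlu4 and Gqi5, plated at 30,000 cells/well and grown overnight at 37 °C, 5% CO2. Cells were loaded with 1 μM Fluo-4 AM for 45 min at 37 °C in HBSS/20 mM HEPES/2.5 mM probenecid. Compounds were run as 10-point, 1:3 dilution series. After 142 s, EC20 glutamate was added; 147 s later, EC80 glutamate. Fluorescence was normalized to the maximal glutamate response. EC50 and %Glu Max were fitted by four-parameter logistic, with maximum normalized to PHCCC.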

[2] = target: T1, Metabotropic glutamate receptor 4; assay: as §1, with “subsequent EC80 glutamate addition” for “measured”, “assay” for “assay relative to control”; assay type: functional, cell-based; method in brief: as §2
[3] = Fraction unbound in rat plasma after 4 hrs by equilibrium dialysis method; assay type: ADME, cell-free
[4] = Intrinsic clearance in human liver microsomes at 1 uM preincubated for 5 mins followed by NADPH addition measured up to 45 mins by LC-MS/MS analysis; assay type: ADME, Microsome; conditions: read-out: CLH
Method in brief: (§3)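 Intrinsic and predicted hepatic clearance derived from liver microsome incubations.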

[5] = target: Metabotropic glutamate receptor 4 (Rattus norvegicus) (UniProt P31423); assay: Positive allosteric modulation of rat mGlu4 receptor expressed in HEK cells co-expressing GIRK1/2 assessed as increase in glutamate-induced thallium flux preincubated for 140 secs followed by glutamate addition and measured after 2.5 mins by FluoZin-2-AM dye based fluorescence assay relative to control; assay type: cell-based
Method in brief: (§4)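 HEK cells co-expressing rat mGlu4 and GIRK1/2 were loaded for 1 h at room temperature with FluoZin-2 AM (330 nM final) in HBSS/20 mM HEPES pH 7.4. Compound was incubated 140 s, then thallium buffer with or without agonist was added. Reading continued for 2.5 min at room temperature. Potency was fitted by four-parameter logistic.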

[6] = target: Metabotropic glutamate receptor 4 (Rattus norvegicus, UniProt P31423); assay: Positive allosteric modulation of rat mGlu4 receptor expressed in HEK cells co-expressing GIRK1/2 assessed as increase in glutamate-induced thallium flux preincubated for 140 secs followed by glutamate addition and measured after 2.5 mins by FluoZin-2-AM dye based fluorescence assay; assay type: cell-based; method in brief: as §4
[7] = Intrinsic clearance in rat liver microsomes at 1 uM preincubated for 5 mins followed by NADPH addition measured up to 45 mins by LC-MS/MS analysis; assay type: ADME, Microsome; conditions: read-out: CLH; method in brief: as §3
[8] = Fraction unbound in human plasma after 4 hrs by equilibrium dialysis method; assay type: ADME, cell-free
Cytochrome P450 1A2 = target: T2, Cytochrome P450 1A2 (Homo sapiens, UniProt P05177); assay: Inhibition of CYP1A2 in human liver microsomes using phenacetin as substrate preincubated for 15 mins followed by substrate addition and measured after 8 mins by LC-MS/MS analysis; assay type: ADME
T2 sequence (P05177 whole entry): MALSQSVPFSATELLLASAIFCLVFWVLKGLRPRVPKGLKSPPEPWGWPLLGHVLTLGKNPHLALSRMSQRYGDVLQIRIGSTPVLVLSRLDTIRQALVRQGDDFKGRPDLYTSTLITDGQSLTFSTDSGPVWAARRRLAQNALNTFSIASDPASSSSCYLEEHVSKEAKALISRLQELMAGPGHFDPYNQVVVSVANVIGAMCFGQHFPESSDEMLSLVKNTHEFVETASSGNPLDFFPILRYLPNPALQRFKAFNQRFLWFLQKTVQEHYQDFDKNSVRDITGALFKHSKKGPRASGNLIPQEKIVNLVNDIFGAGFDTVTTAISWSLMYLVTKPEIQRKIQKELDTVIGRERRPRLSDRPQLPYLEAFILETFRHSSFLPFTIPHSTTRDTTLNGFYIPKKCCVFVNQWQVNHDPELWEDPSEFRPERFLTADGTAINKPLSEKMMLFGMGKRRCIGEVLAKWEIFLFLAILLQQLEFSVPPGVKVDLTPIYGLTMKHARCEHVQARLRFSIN
Method in brief: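 IC50 for CYP1A2 inhibition determined in human liver microsomes using specific probe substrate-metabolite pairs.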

[9] = Clearance in rat administered as iv cassette dose; assay type: ADME, organism-based; conditions: in vivo
Method in brief: (§5)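 IV cassette in male Sprague-Dawley rats (~300 g, n = 1 per experiment), cannulated in carotid artery and jugular vein and acclimated about one week. Plasma clearance, Vss, t1/2 and MRT were derived.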

[10] = Half life in rat administered as iv cassette dose; assay type: ADME, organism-based; conditions: in vivo; method in brief: as §5

T1 sequence (Q14833 whole entry): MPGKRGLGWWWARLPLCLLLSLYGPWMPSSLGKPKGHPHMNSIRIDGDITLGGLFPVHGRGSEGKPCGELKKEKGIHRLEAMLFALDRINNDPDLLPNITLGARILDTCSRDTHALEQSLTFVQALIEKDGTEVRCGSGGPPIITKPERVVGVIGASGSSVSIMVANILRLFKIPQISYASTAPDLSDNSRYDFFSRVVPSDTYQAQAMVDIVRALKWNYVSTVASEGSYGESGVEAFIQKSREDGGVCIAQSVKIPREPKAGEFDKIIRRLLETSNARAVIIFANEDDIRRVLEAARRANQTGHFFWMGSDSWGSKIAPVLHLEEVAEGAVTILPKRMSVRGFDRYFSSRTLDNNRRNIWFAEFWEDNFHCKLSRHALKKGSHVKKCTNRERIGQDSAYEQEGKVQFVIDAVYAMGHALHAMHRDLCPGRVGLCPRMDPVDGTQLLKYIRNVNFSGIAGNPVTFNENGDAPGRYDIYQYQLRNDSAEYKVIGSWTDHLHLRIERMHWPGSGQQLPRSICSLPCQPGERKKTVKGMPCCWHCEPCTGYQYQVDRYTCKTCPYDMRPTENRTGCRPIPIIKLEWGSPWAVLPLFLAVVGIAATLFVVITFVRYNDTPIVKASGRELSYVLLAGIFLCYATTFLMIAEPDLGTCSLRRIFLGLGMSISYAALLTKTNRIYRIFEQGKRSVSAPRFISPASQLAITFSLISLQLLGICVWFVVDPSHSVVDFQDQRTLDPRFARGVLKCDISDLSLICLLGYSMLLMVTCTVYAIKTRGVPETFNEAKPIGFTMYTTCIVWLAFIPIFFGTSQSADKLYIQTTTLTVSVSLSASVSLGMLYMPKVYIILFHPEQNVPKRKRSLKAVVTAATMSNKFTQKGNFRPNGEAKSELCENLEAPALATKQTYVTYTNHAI
Metabotropic glutamate receptor 4 (Rattus norvegicus), sequence (P31423 whole entry): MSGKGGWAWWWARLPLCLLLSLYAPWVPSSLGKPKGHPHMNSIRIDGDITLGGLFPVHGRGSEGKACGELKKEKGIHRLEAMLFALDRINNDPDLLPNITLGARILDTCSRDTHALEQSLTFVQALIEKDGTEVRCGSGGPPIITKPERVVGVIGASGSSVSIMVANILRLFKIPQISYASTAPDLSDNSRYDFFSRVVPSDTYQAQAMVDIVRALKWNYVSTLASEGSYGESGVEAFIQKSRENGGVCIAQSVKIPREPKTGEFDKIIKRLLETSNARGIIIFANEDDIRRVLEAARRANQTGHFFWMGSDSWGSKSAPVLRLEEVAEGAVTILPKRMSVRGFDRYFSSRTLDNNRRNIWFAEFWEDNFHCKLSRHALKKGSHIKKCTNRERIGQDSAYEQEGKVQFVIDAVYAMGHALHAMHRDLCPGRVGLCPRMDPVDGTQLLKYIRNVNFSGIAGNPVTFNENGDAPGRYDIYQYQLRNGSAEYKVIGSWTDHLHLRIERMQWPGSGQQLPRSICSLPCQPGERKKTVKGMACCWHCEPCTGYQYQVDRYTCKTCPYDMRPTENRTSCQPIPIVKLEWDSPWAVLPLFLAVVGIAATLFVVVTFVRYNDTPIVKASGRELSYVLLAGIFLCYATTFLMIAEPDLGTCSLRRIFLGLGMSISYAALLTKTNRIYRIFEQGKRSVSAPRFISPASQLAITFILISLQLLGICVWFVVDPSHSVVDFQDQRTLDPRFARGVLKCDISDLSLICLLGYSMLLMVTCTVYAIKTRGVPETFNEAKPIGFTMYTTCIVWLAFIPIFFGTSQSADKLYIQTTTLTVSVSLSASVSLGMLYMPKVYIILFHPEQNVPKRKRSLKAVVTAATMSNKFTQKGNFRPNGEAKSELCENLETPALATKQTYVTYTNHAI
Metabotropic glutamate receptor 4 (Rattus norvegicus, UniProt P31423), sequence (P31423 whole entry): as above

Structure (SMILES): CC(C)c1noc2cc(Nc3n[nH]c4cccnc34)ccc12
- %max [1]: 23%
- EC50 [2]: 575 nM

Structure (SMILES): CC(C)(C)Cc1noc2cc(Nc3n[nH]c4ncccc34)ccc12
- %max [1]: 84%
- EC50 [2]: 2820 nM

Structure (SMILES): CC(=O)N1CCC(c2nsc3cc(Nc4n[nH]c5cccnc45)ccc23)CC1
- fraction unbound at 4 h [3]: 0.039
- CLint scaled at 1 µM [4]: 15.8 mL/min/kg
- %max [5]: 98.9%
- %max [1]: 79%
- EC50 [6]: 166 nM
- CLint scaled at 1 µM [7]: 21 mL/min/kg
- fraction unbound at 4 h [8]: 0.042
- IC50 (Cytochrome P450 1A2): 21700 nM

Structure (SMILES): c1cnc2c(Nc3ccc4c(C5CCC5)noc4c3)n[nH]c2c1
- fraction unbound at 4 h [3]: 0.016
- CLint scaled at 1 µM [4]: 83.2 mL/min/kg
- %max [1]: 88%
- CLint scaled at 1 µM [7]: 1220 mL/min/kg
- fraction unbound at 4 h [8]: 0.026
- EC50 [2]: 851 nM
- IC50 (Cytochrome P450 1A2): 1800 nM

Structure (SMILES): CC(C)Cc1noc2cc(Nc3n[nH]c4cccnc34)ccc12
- %max [1]: 53%
- EC50 [2]: 813 nM

Structure (SMILES): CCc1noc2ccc(Nc3n[nH]c4ncccc34)cc12
- %max [1]: 54%
- EC50 [2]: > 10000 nM

Structure (SMILES): FC1(F)CCN(Cc2nsc3cc(Nc4n[nH]c5cccnc45)cnc23)CC1
- Fu ([3]; 4 h): Nd(Unstable)
- CLint scaled at 1 µM [4]: 27.5 mL/min/kg
- %max [1]: 84%
- CLint scaled at 1 µM [7]: 1080 mL/min/kg
- Fu ([8]; 4 h): Nd(Unstable)
- IC50 (Cytochrome P450 1A2): > 30000 nM

Structure (SMILES): CC(C)(C)Cc1noc2cc(Nc3n[nH]c4cccnc34)ccc12
- fraction unbound at 4 h [3]: 0.022
- clearance [9]: 43.2 mL/min/kg
- half-life [10]: 1.33 h
- CLint scaled at 1 µM [4]: 7.3 mL/min/kg
- %max [5]: 84.8%
- %max [1]: 68.9%
- EC50 [6]: 542 nM
- CLint scaled at 1 µM [7]: 86.9 mL/min/kg
- fraction unbound at 4 h [8]: 0.016
- EC50 [2]: 1300 nM
- IC50 (Cytochrome P450 1A2): 1100 nM

Structure (SMILES): c1cnc2c(Nc3ccc4c(C5CCC5)noc4c3)n[nH]c2n1
- %max [1]: 102%
- EC50 [2]: 708 nM

Structure (SMILES): CC(C)(C)Cc1nsc2cc(Nc3n[nH]c4nccnc34)cnc12
- fraction unbound at 4 h [3]: 0.011
- CLint scaled at 1 µM [4]: 40.2 mL/min/kg
- %max [5]: 112%
- %max [1]: 54%
- EC50 [6]: 158 nM
- CLint scaled at 1 µM [7]: 189 mL/min/kg
- fraction unbound at 4 h [8]: 0.013
- EC50 [2]: 105 nM
- IC50 (Cytochrome P450 1A2): > 30000 nM

Structure (SMILES): O=C(c1nsc2cc(Nc3n[nH]c4cccnc34)ccc12)N1CCOCC1
- fraction unbound at 4 h [3]: 0.059
- CLint scaled at 1 µM [4]: 44.3 mL/min/kg
- %max [1]: 62%
- CLint scaled at 1 µM [7]: 172 mL/min/kg
- fraction unbound at 4 h [8]: 0.077
- EC50 [2]: 275 nM

Structure (SMILES): CC(C)(C)Cc1nsc2cc(Nc3n[nH]c4ncccc34)ccc12
- %max [1]: 74%
- EC50 [2]: 759 nM

Structure (SMILES): CC(C)(C)Cc1nsc2cc(Nc3n[nH]c4cccnc34)cnc12
- fraction unbound at 4 h [3]: 0.016
- CLint scaled at 1 µM [4]: 24.7 mL/min/kg
- %max [1]: 51%
- CLint scaled at 1 µM [7]: 277 mL/min/kg
- fraction unbound at 4 h [8]: 0.006
- EC50 [2]: 74 nM
- IC50 (Cytochrome P450 1A2): 22100 nM

Structure (SMILES): CC(C)(C)Cc1nsc2cc(Nc3n[nH]c4cccnc34)ccc12
- %max [1]: 70%
- EC50 [2]: 269 nM

Structure (SMILES): FC(F)(F)c1nsc2cc(Nc3n[nH]c4ncccc34)ccc12
- %max [1]: 50%
- EC50 [2]: 794 nM

Structure (SMILES): CC(C)(O)c1nsc2cc(Nc3n[nH]c4cccnc34)ccc12
- %max [1]: 98%
- EC50 [2]: 1050 nM

Structure (SMILES): Cc1noc2cc(Nc3n[nH]c4cccnc34)ccc12
- %max [1]: 86%
- EC50 [2]: 1860 nM

Structure (SMILES): c1cnc2[nH]nc(Nc3ccc4c(C5CCCC5)noc4c3)c2c1
- %max [1]: 60%
- EC50 [2]: 2400 nM

Structure (SMILES): CC1CN(C(=O)c2nsc3cc(Nc4n[nH]c5cccnc45)ccc23)CC(C)O1 (configuration not stated)
- fraction unbound at 4 h [3]: 0.034
- CLint scaled at 1 µM [4]: 60 mL/min/kg
- %max [1]: 44%
- CLint scaled at 1 µM [7]: 229 mL/min/kg
- fraction unbound at 4 h [8]: 0.013
- EC50 [2]: 324 nM
